Columns and labels:
[1] = The percent remaining in human plasma after 30 min was determined; format: ADME, cell-free; conditions: read-out: Stability
Method in brief: (§1)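 Compound, dissolved in DMSO, was spiked into human plasma and incubated at 37 °C. Stability was read as the percentage of intact compound left after 30 min. Half-life in human plasma was taken from this same incubation.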

Chymase = molecular target: T1, Chymase (Homo sapiens, UniProt P23946); assay: Inhibition of human Serine protease chymase
T1 sequence (P23946 whole entry): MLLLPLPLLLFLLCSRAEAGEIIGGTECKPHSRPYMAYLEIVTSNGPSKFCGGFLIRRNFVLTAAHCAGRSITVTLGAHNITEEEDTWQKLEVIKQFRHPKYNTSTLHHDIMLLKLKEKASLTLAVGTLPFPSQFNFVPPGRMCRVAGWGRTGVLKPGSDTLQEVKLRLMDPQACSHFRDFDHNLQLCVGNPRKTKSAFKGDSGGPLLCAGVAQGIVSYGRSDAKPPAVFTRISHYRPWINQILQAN

[2] = The compound was evaluated for its half-life period; format: ADME; method in brief: as §1
Neutrophil elastase = molecular target: T2, Neutrophil elastase (Homo sapiens, UniProt P08246); assay: Inhibitory concentration was measured against elastase
T2 sequence (P08246 whole entry): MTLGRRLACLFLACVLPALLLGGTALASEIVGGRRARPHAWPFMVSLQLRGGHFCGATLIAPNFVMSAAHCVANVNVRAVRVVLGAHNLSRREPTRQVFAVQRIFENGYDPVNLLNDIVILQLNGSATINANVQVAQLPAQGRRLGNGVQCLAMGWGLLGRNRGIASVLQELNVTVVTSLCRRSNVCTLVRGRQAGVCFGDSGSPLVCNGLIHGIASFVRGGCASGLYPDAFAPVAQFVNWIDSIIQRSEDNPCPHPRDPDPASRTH

Prothrombin = Prothrombin (Homo sapiens, UniProt P00734); assay: Inhibitory concentration was measured against thrombin
Plasminogen = Plasminogen (Rattus norvegicus, UniProt Q01177); assay: Inhibitory concentration was measured against plasmin
Chymotrypsinogen A = Chymotrypsinogen A (Bos taurus, UniProt P00766); assay: Inhibitory concentration was measured against alpha-chymotrypsin
Serine protease 1 = Serine protease 1 (Homo sapiens, UniProt P07477); assay: Inhibitory concentration was measured against trypsin
Sequence of Serine protease 1 (P07477 whole entry): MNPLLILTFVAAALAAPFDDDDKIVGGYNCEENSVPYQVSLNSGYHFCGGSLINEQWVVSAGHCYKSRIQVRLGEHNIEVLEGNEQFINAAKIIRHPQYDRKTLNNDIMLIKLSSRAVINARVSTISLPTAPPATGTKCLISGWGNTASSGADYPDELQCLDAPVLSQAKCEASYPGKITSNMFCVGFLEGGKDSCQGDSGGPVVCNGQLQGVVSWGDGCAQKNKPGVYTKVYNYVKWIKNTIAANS

Sequence of Plasminogen (Q01177 97-581 limits assumed): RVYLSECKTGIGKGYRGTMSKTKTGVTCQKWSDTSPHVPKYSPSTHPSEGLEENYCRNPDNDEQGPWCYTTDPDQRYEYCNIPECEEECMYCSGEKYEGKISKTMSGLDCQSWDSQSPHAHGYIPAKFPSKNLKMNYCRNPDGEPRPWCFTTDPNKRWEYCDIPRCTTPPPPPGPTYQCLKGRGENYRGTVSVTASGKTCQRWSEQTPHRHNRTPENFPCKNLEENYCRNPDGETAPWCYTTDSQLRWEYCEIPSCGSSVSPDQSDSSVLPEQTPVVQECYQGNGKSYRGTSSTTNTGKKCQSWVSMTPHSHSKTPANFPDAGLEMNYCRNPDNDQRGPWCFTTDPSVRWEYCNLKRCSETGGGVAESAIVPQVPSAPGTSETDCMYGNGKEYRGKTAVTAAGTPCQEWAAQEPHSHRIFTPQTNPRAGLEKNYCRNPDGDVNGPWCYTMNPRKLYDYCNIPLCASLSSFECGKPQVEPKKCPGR
Sequence of Plasminogen (Q01177 582-812 limits assumed): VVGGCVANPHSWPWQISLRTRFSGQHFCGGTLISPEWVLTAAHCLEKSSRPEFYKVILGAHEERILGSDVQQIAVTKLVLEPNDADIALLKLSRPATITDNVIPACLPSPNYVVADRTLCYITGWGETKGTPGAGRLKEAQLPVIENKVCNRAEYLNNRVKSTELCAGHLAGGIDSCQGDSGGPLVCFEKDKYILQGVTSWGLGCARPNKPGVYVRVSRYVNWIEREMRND

| Structure (SMILES) | remaining at 0.5 h [1] | also measured |
| --- | --- | --- |
| CO[C@@]1(NC(=O)Cc2ccc(O)cc2)C(=O)N2C(C(=O)OC(c3ccccc3)c3ccccc3)=C(CSc3nnnn3C)CO[C@@H]21 | 40% | – |
| CCC(C)Oc1ccccc1C(=O)N[C@]1(OC)C(=O)N2C(C(=O)OCc3ccc(C(=O)O)cc3)=C(CSc3nnnn3C)CO[C@@H]21 (stereo partly drawn) | 39% | – |
| CO[C@@]1(NC(=O)Cc2ccc(N(C)C)cc2)C(=O)N2C(C(=O)OC(c3ccccc3)c3ccccc3)=C(CSc3nnnn3C)CO[C@@H]21 | 53% | – |
| CO[C@@]1(NC(=O)Cc2ccc(O)cc2)C(=O)N2C(C(=O)OCc3cccc(C)c3)=C(CSc3nnc(C)s3)CO[C@@H]21 | 13% | – |
| CO[C@@]1(NC(=O)Cc2ccc(O)cc2)C(=O)N2C(C(=O)OCc3cccc(C)c3)=C(CSc3nnnn3C)CO[C@@H]21 | 10% | – |
| COc1ccccc1C(=O)N[C@]1(OC)C(=O)N2C(C(=O)OCc3cccc(C)c3)=C(CSc3nnnn3CC(=O)O)CO[C@@H]21 | 11% | half-life [2]: < 0.167 h |
| CCOc1ccccc1C(=O)N[C@]1(OC)C(=O)N2C(C(=O)OCc3ccc(C(=O)O)cc3)=C(CSc3nnnn3C)CO[C@@H]21 | 87% | IC50 (Neutrophil elastase): 9500 nM; IC50 (Prothrombin): 3600 nM; IC50 (Plasminogen): > 10000 nM; IC50 (Chymotrypsinogen A): 160 nM; IC50 (Chymase): 27 nM; IC50 (Serine protease 1): 2100 nM; half-life [2]: 1.5 h |

More lines, main results first:

| remaining at 0.5 h [1] | Structure (SMILES) | also measured |
| --- | --- | --- |
| 26% | CCCOc1ccccc1C(=O)N[C@]1(OC)C(=O)N2C(C(=O)OCc3ccc(C(=O)O)cc3)=C(CSc3nnnn3C)CO[C@@H]21 | – |
| 42% | CO[C@@]1(NC(=O)c2ccccc2OC(C)C)C(=O)N2C(C(=O)OCc3ccc(C(=O)O)cc3)=C(CSc3nnnn3C)CO[C@@H]21 | – |
| 59% | CO[C@@]1(NC(=O)Cc2ccc(O)cc2)C(=O)N2C(C(=O)OCc3cccc(C)c3)=C(C)CO[C@@H]21 | IC50 (Chymase): > 10000 nM |
| 63% | CO[C@@]1(NC(=O)c2ccccc2Oc2ccccc2)C(=O)N2C(C(=O)OCc3ccc(C(=O)O)cc3)=C(CSc3nnnn3C)CO[C@@H]21 | – |
| 73% | COc1ccccc1C(=O)N[C@]1(OC)C(=O)N2C(C(=O)OC(c3ccccc3)c3ccccc3)=C(CSc3nnnn3C)CO[C@@H]21 | – |
| 5% | CO[C@@]1(NC(=O)Cc2ccc(O)cc2)C(=O)N2C(C(=O)OCc3cccc(C)c3)=C(CSc3nnnn3CC(=O)O)CO[C@@H]21 | – |
| 26% | COc1ccccc1C(=O)N[C@]1(OC)C(=O)N2C(C(=O)OCc3ccc(C(=O)O)cc3)=C(CSc3nnnn3C)CO[C@@H]21 | – |

Reference: ChEMBL document CHEMBL1132791, “1-Oxacephem-based human chymase inhibitors: discovery of stable inhibitors in human plasma” (Bioorg Med Chem Lett, 2000)
